Test results from ChEMBL document CHEMBL2034817, “Synthesis and evaluation of 4- and 5-pyridazin-3-one phenoxypropylamine analogues as histamine-3 receptor antagonists” (Bioorg Med Chem, 2012).
The source made the active and inactive calls. No cut-off for these calls is given here.

Tests used:
[1] = target: Histamine H3 receptor (Rattus norvegicus, UniProt Q9QYN8); assay: Displacement of [3H]-Nalpha-methylhistamine from rat histamine H3 receptor expressed in CHO-A3 cells after 4 hrs by scintillation proximity assay; assay type: cell-based
Histamine H3 receptor (Rattus norvegicus, UniProt Q9QYN8), sequence (Q9QYN8 whole entry): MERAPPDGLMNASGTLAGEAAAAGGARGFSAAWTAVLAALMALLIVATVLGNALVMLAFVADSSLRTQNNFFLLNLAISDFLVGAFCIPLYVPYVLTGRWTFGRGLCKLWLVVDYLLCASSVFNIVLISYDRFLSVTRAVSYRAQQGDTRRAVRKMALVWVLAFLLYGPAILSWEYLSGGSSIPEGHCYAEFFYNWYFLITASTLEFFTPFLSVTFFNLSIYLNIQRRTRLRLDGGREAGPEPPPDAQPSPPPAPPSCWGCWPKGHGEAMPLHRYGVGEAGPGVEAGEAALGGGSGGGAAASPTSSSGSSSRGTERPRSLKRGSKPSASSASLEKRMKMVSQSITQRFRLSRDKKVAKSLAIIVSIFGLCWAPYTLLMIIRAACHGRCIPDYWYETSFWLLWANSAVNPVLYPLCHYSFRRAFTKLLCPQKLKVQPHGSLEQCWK
Outline: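 Rat H3 receptor in pIRES-neo3 stably transfected into CHO-A3 cells, clonally selected; washed membranes in Tris–HCl pH 7.4, 5 mM MgCl2, 0.1% BSA, 10 µg protein/well; ~1 nM final [3H]-N-alpha-methylhistamine, compounds 0.01 nM–30 µM, SPA beads, 4 h room temperature, dark; nonspecific with 10 µM clobenpropit; scintillation counting.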

[2] = target: Histamine H3 receptor (Homo sapiens, UniProt Q9Y5N1); assay: Displacement of [3H]-Nalpha-methylhistamine from human histamine H3 receptor expressed in CHO cells after 4 hrs by scintillation proximity assay; assay type: cell-based
Histamine H3 receptor (Homo sapiens, UniProt Q9Y5N1), sequence (Q9Y5N1 whole entry): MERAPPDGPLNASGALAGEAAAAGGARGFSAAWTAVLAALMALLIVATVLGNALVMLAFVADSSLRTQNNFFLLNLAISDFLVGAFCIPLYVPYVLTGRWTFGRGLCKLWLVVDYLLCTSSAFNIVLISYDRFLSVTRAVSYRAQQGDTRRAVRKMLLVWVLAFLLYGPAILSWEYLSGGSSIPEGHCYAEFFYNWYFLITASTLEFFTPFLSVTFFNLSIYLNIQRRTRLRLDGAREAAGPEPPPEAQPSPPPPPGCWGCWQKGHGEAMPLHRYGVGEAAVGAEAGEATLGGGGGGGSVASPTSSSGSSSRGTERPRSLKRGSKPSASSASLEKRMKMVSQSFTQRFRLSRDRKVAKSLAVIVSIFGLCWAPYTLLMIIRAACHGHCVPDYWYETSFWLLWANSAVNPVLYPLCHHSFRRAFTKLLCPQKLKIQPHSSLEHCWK
Outline: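 Membranes from CHO cells stably expressing human H3 receptor, in 50 mM Tris–HCl pH 7.4, 5 mM MgCl2, 0.1% BSA, 10 µg protein/well; ~1 nM final [3H]-N-alpha-methylhistamine; compounds 0.01 nM–30 µM; SPA beads; 4 h room temperature, dark; nonspecific binding with 10 µM clobenpropit; scintillation counting. Assay-to-assay variation typically within 2.5-fold.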

[3] = Half life in human liver microsomes; assay type: ADME, Microsome
[4] = Half life in monkey liver microsomes; assay type: ADME, Macaca mulatta, Microsome; settings: rhesus monkey
[5] = target: Histamine H2 receptor (Homo sapiens, UniProt P25021); assay: Binding affinity to human histamine H2 receptor
Histamine H2 receptor, sequence (P25021 whole entry): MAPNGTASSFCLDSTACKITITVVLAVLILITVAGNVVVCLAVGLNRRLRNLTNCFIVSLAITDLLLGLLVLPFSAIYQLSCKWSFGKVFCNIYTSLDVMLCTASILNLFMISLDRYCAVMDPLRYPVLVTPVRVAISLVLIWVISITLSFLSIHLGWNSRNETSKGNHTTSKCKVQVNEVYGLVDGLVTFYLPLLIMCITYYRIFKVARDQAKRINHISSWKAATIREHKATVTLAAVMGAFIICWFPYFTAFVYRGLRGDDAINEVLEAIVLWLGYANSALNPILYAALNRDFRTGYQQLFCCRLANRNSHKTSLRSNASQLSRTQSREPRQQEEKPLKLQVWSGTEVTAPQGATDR

[6] = Half life in rat liver microsomes; assay type: ADME, Microsome
[7] = Ratio of drug level in brain to plasma in Sprague-Dawley rat at 5 mg/kg, po at 6 hrs; assay type: ADME, organism-based; design: dose 5 mg/kg, route oral; settings: read-out: BPR
Outline: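 Brain-to-plasma ratio from the 6 h time point after 5 mg/kg po dosing in Sprague–Dawley rats; plasma drug measured by LC–MS/MS after acetonitrile protein precipitation.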

[8] = Oral bioavailability in Sprague-Dawley rat at 5 mg/kg; assay type: ADME, organism-based; settings: in vivo
Outline: (§1)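 Adult male Sprague–Dawley rats (275–350 g). iv dosing via lateral tail vein (3% DMSO/30% Solutol/67% PBS or 100% saline); oral gavage after overnight fast (Tween 80/propylene carbonate/propylene glycol, saline, or 2% HCl–water). Seven serial tail-vein blood samples over 6 or 24 h; plasma protein-precipitated with acetonitrile, LC–MS/MS; noncompartmental parameters.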

[9] = Volume of distribution in Sprague-Dawley rat at 1 mg/kg, iv; assay type: ADME, organism-based; design: dose 1 mg/kg, route intravenous; settings: in vivo; outline: as §1
[10] = AUC (0 to t) in Sprague-Dawley rat at 5 mg/kg, po; assay type: ADME, organism-based; design: dose 5 mg/kg, route oral; settings: plasma; outline: as §1
[11] = target: Cytochrome P450 2D6 (Homo sapiens, UniProt P10635); assay: Inhibition of CYP2D6; assay type: ADME
Cytochrome P450 2D6, sequence (P10635 whole entry): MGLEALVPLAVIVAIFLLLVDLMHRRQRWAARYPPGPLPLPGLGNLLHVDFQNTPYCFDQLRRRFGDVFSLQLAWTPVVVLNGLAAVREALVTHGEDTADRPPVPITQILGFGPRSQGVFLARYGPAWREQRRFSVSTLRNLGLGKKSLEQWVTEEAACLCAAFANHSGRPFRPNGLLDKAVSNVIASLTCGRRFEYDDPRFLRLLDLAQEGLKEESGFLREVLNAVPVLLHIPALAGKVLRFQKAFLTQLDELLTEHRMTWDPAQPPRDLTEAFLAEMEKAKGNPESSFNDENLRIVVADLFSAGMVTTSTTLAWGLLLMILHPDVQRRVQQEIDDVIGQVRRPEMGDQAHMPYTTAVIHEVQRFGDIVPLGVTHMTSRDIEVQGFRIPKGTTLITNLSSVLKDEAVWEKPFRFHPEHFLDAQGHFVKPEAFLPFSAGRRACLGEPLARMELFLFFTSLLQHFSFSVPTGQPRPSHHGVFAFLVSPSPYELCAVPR

[12] = Clearance in Sprague-Dawley rat at 1 mg/kg, iv; assay type: ADME, organism-based; design: dose 1 mg/kg, route intravenous; settings: in vivo; outline: as §1
[13] = target: Histamine H4 receptor (Homo sapiens, UniProt Q9H3N8); assay: Binding affinity to human histamine H4 receptor
Histamine H4 receptor, sequence (Q9H3N8 whole entry): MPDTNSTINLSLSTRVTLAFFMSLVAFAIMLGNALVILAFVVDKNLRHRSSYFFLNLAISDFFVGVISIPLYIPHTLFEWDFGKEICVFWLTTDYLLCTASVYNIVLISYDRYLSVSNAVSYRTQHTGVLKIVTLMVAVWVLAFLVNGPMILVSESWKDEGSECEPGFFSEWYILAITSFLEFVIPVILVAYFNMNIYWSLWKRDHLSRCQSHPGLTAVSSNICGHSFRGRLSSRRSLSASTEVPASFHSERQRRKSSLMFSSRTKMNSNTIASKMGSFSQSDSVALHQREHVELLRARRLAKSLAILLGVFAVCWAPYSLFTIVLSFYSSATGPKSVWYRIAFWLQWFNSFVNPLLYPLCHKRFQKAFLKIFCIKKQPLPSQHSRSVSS

[14] = target: Cytochrome P450 2C9 (Homo sapiens, UniProt P11712); assay: Inhibition of CYP2C9; assay type: ADME
Cytochrome P450 2C9, sequence (P11712 whole entry): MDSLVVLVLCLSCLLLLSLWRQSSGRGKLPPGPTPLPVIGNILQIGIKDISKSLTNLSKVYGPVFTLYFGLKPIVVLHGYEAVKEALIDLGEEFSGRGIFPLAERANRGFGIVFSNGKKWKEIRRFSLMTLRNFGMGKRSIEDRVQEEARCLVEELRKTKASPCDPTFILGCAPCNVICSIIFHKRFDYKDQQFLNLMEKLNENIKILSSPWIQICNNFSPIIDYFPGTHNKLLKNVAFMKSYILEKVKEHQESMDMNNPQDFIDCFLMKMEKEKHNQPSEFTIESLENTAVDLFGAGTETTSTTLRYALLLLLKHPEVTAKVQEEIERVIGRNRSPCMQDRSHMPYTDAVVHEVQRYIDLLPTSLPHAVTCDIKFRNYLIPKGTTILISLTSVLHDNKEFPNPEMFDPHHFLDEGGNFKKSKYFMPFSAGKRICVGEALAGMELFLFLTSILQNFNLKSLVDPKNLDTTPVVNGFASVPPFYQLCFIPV

[15] = Half life in Sprague-Dawley rat at 1 mg/kg, iv; assay type: ADME, organism-based; design: dose 1 mg/kg, route intravenous; settings: in vivo; outline: as §1
[16] = target: Cytochrome P450 2C19 (Homo sapiens, UniProt P33261); assay: Inhibition of CYP2C19; assay type: ADME
Cytochrome P450 2C19, sequence (P33261 whole entry): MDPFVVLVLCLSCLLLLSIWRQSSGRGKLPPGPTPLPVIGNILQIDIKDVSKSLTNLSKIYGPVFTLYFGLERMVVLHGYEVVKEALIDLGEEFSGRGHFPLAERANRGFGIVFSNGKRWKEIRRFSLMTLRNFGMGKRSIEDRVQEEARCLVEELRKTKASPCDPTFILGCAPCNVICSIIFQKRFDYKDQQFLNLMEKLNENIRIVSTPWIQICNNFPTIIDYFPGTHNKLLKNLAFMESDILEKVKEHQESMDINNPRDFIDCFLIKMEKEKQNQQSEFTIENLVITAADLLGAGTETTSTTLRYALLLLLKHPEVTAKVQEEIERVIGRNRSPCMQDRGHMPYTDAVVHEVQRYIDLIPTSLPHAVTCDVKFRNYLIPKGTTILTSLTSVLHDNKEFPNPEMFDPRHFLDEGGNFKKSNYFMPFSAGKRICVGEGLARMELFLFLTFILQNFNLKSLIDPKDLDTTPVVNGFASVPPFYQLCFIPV

[17] = target: Histamine H1 receptor (Homo sapiens, UniProt P35367); assay: Binding affinity to human histamine H1 receptor
Histamine H1 receptor, sequence (P35367 whole entry): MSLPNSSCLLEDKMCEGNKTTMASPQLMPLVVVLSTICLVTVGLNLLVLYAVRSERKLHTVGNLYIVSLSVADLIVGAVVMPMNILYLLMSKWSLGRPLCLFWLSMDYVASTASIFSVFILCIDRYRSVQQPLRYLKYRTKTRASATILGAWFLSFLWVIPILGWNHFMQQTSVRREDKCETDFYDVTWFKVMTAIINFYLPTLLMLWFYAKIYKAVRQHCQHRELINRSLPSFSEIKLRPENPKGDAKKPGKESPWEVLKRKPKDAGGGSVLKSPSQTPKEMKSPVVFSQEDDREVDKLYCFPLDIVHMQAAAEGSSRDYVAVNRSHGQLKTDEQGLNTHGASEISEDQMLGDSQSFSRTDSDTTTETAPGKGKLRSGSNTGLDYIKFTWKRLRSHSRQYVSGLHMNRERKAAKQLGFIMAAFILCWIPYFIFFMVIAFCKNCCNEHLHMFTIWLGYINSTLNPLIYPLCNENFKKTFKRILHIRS

[18] = Cmax in Sprague-Dawley rat at 5 mg/kg, po; assay type: ADME, organism-based; design: dose 5 mg/kg, route oral; settings: in vivo; outline: as §1
[19] = Half life in mouse liver microsomes; assay type: ADME, Microsome
[20] = target: Cytochrome P450 3A4 (Homo sapiens, UniProt P08684); assay: Inhibition of CYP3A4; assay type: ADME
Cytochrome P450 3A4, sequence (P08684 whole entry): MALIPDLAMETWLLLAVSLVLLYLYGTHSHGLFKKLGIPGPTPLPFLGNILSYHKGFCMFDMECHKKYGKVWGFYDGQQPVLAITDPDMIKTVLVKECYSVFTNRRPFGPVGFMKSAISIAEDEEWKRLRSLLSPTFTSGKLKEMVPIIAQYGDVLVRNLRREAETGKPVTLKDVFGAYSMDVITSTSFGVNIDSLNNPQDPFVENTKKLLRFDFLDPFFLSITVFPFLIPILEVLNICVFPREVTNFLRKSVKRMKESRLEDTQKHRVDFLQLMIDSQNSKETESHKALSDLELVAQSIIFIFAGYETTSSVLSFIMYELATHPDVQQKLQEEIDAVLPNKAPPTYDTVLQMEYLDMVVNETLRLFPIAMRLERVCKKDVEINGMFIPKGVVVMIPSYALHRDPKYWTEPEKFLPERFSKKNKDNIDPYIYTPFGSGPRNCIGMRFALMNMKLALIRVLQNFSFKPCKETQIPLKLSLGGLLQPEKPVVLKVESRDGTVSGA

[21] = target: T1, Cytochrome P450 1A2 (Homo sapiens, UniProt P05177); assay: Inhibition of CYP1A2; assay type: ADME
T1 sequence (P05177 whole entry): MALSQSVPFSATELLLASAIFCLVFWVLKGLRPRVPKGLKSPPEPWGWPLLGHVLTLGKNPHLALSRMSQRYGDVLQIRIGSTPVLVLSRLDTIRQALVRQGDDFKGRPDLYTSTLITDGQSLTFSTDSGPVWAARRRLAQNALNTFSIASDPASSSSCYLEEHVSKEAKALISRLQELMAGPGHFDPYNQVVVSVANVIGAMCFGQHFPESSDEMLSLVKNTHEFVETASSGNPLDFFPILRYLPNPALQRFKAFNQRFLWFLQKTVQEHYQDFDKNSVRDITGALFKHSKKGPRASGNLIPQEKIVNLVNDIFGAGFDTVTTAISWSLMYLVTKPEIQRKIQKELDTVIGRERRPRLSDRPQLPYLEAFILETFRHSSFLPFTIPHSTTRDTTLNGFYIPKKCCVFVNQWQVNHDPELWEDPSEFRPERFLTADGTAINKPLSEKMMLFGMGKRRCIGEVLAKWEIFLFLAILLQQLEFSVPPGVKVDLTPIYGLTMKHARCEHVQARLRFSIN

[22] = tested on: Rattus norvegicus; assay: Wake promoting activity in ip dosed rat assessed as increased wake activity after 4 hrs; assay type: functional, organism-based
[23] = Fraction unbound in rat brain homogenate; assay type: ADME, tissue-based
[24] = tested on: Salmonella typhimurium; assay: Genotoxicity against Salmonella typhimurium by AMES test; assay type: toxicity, organism-based; settings: salmonella enterica subsp. enterica serovar typhimurium
[25] = target: Histamine H3 receptor (Rattus norvegicus) (UniProt Q9QYN8); assay: Antagonist activity at histamine H3 receptor on rat cortex membrane by [35S]GTPgammaS binding assay; assay type: functional, tissue-based
Histamine H3 receptor (Rattus norvegicus), sequence (Q9QYN8 whole entry): as the sequence (Q9QYN8 whole entry) above

[26] = tested on: Rattus norvegicus; assay: Toxicity in rat assessed as rat assessed as sleep rebound up to 30 mg/kg, ip up to 22 hrs; assay type: organism-based; design: dose 30 mg/kg, route intraperitoneal; settings: in vivo
Outline: (§2)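 Rats implanted for chronic EEG/EMG recording, dosed ip up to 30 mg/kg; EEG monitored for adverse activity, and sleep after the wake period scored for rebound up to 22 h post-dose.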

[27] = tested on: Rattus norvegicus; assay: Wake promoting activity in rat assessed as cumulative wake time at 30 mg/kg, ip after 4 hrs (reference value: 76+/-6 mins); assay type: functional; settings: route intraperitoneal
[28] = tested on: Rattus norvegicus; assay: Antidipsogenic activity in ip dosed Harlan Long Evans rat assessed as inhibition of RAMH-induced water drinking; assay type: functional
Outline: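 Water drinking for 30 min beginning 20 min after RAMH (10 mg/kg ip); test compound in saline given beforehand. Per-rat percent inhibition normalized to RAMH group mean drinking; group means compared by one-way ANOVA with Dunnett's test versus RAMH group.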

[29] = target: Voltage-gated inwardly rectifying potassium channel KCNH2 (Homo sapiens, UniProt Q12809); assay: Inhibition of human ERG by patch clamp assay
Outline: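 hERG inhibition measured in a patch clamp assay.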

[30] = Plasma protein binding in rat at 5 uM after 1 hr by LC-MS/MS analysis; assay type: ADME, cell-free; settings: read-out: PPB (converted)
[31] = Solubility of the compound in water; assay type: physicochemical; settings: buffer
[32] = target: Histamine H3 receptor (Rattus norvegicus) (UniProt Q9QYN8); assay: Inverse agonist activity at histamine H3 receptor on rat cortex membrane by [35S]GTPgammaS binding assay; assay type: functional
[33] = tested on: Rattus norvegicus; assay: Toxicity in rat assessed as rat assessed as adverse EEG activity up to 30 mg/kg, ip; assay type: organism-based; design: dose 30 mg/kg, route intraperitoneal; settings: in vivo; outline: as §2
[34] = Plasma protein binding in mouse at 5 uM after 1 hr by LC-MS/MS analysis; assay type: ADME, cell-free; settings: read-out: PPB (converted)
[35] = tested on: Rattus norvegicus; assay: Wake promoting activity in rat assessed as cumulative wake time at 10 mg/kg, ip after 4 hrs (reference value: 76+/-6 mins); assay type: functional; settings: route intraperitoneal
[36] = tested on: Caco-2; assay: Permeability across human Caco2 cells; assay type: ADME, cell-based
[37] = Plasma protein binding in human at 5 uM after 1 hr by LC-MS/MS analysis; assay type: ADME, cell-free; settings: read-out: PPB (converted)
[38] = Plasma protein binding in dog at 5 uM after 1 hr by LC-MS/MS analysis; assay type: ADME, cell-free, Canis lupus familiaris; settings: read-out: PPB (converted)

## COc1cn[nH]c(=O)c1-c1ccc(OCCCN2CCC[C@H]2C)cc1
[1]
  Ki: 62 nM
[2]
  Ki: 20 nM

## C[C@H](COc1ccc(-c2cn[nH]c(=O)c2)cc1)CN1CCCCC1
[1]
  Ki: 34 nM
[2]
  Ki: 25 nM

## C[C@@H](COc1ccc(-c2cn[nH]c(=O)c2)cc1)CN1CCCCC1
[1]
  Ki: 131 nM
[2]
  Ki: 47 nM

## COCn1ncc(-c2ccc(OCCCN3CCC[C@H]3C)cc2)c(OC)c1=O
[1]
  Ki: 13 nM
[2]
  Ki: 5 nM

## C[C@H](COc1ccc(-c2cn[nH]c(=O)c2)cc1)CN1CCC[C@H]1C
[3]
  half-life: > 40 min
[4]
  half-life: > 40 min
[5]
  Ki: > 10000 nM
[6]
  half-life: > 40 min
[1]
  Ki: 4 nM
[7]
  Kp at 6 h: 6.2
[8]
  bioavailability: 24%
[9]
  Vd: 3.9 L/kg
[10]
  AUC(0-t): 762 ng·h/mL
[11]
  IC50: > 30000 nM
[12]
  clearance: 21 mL/min/kg
[13]
  Ki: > 10000 nM
[14]
  IC50: > 30000 nM
[15]
  half-life: 126 min
[16]
  IC50: > 30000 nM
[17]
  Ki: > 10000 nM
[18]
  Cmax: 187 ng/mL
[19]
  half-life: > 40 min
[20]
  IC50: > 30000 nM
[21]
  IC50: > 30000 nM

## C[C@@H]1CCCN1CCCOc1ccc(-c2cn[nH]c(=O)c2)cc1
[22]
  Activity: Dose-dependent effect
[1]
  Ki: 9 nM
[23]
  fraction unbound: 0.45
[24]
  Activity: Non-toxic
[2]
  Ki: 3 nM
[7]
  Kp at 6 h: 1.8
[25]
  Activity: Active
[8]
  bioavailability: 22%
[10]
  AUC(0-t): 1290 ng·h/mL
[26]
  Activity: Non-toxic
[27]
  Activity: 95%
[12]
  clearance: 10 mL/min/kg
[28]
  ED50: 0.03 mg/kg
[29]
  IC50: 10000 nM
[30]
  fraction unbound at 1 h, 5 µM: 0.8
[31]
  solubility: soluble
[32]
  Activity: Active
[33]
  Activity: Non-toxic
[34]
  fraction unbound at 1 h, 5 µM: 0.8
[18]
  Cmax: 401 ng/mL
[35]
  Time: 191 min
[36]
  permeability: permeable
[37]
  fraction unbound at 1 h, 5 µM: 0.8
[38]
  fraction unbound at 1 h, 5 µM: 0.8

## COCn1ncc(-c2ccc(OCCCN3CCC[C@H]3C)cc2)cc1=O
[3]
  half-life: > 40 min
[4]
  half-life: > 40 min
[5]
  Ki: > 10000 nM
[6]
  half-life: > 40 min
[1]
  Ki: 14 nM
[2]
  Ki: 4 nM
[8]
  bioavailability: 6%
[9]
  Vd: 3.2 L/kg
[10]
  AUC(0-t): 42 ng·h/mL
[11]
  IC50: > 30000 nM
[12]
  clearance: 93 mL/min/kg
[13]
  Ki: > 10000 nM
[14]
  IC50: > 30000 nM
[15]
  half-life: 24 min
[16]
  IC50: > 30000 nM
[17]
  Ki: > 10000 nM
[18]
  Cmax: 53 ng/mL
[19]
  half-life: > 40 min
[20]
  IC50: > 30000 nM
[21]
  IC50: > 30000 nM

## C[C@@H](COc1ccc(-c2cn[nH]c(=O)c2)cc1)CN1CCC[C@H]1C
[1]
  Ki: 43 nM

## COCn1ncc(OC)c(-c2ccc(OCCCN3CCC[C@H]3C)cc2)c1=O
[1]
  Ki: 19 nM
[2]
  Ki: 10 nM
